Source: PubChem
In the library only some 1.2% were active in any assay of this set; here they are far more common.
ASAP1 inh: inhibitors of human ASAP1 ArfGAP activity, primary screen, biochemical, fluorescence polarization. Arf-GAP with SH3 domain, ANK repeat and PH domain-containing protein 1 (Homo sapiens), …. 360,000 tested, 0.19% active. ASAP1-stimulated ARF1 GTP hydrolysis, GDP FP detection. inhibition, % at 16.5 µM; in the data active = inhibition above about 25%;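 note: 0% = vehicle with enzyme and substrate and 100% = no enzyme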
procasp3 activ: activators of human procaspase-3 D3A mutant, primary screen, biochemical, absorbance, PC-3 D3A mutant, single concentration; activation, % at 8.5 µM; 330,000 tested, 0.11% active; recombinant procaspase-3 D3A, Ac-DEVD-pNA absorbance 405 nm;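 active = activation above the mean of all tested compounds plus 3 SD, cut at about 21% in these data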;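 note: 0% = DMSO alone and 100% = DMSO wells spiked with extra 5 µM PC-3 D3A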
Target sequence (P42574 whole entry D9A/D28A/D175A): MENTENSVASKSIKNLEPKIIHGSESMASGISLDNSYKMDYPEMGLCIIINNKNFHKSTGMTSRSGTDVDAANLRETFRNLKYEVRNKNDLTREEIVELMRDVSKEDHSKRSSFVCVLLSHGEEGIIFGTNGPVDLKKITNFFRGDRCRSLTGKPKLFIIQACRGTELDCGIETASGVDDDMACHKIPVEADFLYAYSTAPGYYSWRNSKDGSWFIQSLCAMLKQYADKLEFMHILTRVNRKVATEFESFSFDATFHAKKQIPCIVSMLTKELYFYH
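material = Procaspase-3 D3A mutant | probe or stimulus = Ac-DEVD-pNA | compound = single dose, 8.5 µM nominal compound, 0.8% DMSO | timing = 1 h preincubation, 2 h reaction | measured by = 405 nm absorbance of p-nitroaniline, reads at 0 and 120 min | benchmarks = DMSO-only low control, 5 µM PC-3 D3A high control | repeats = singlicate, each compound tested once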
proCasp7 act: procaspase-7 activators, primary screen, counter-screen for procaspase-3 activator project, biochemical, absorbance, HTS, human | Caspase-7 (Homo sapiens), P55210 | recombinant procaspase-7, Ac-DEVD-pNA absorbance 405 nm; D23A/D198A/D206A triple mutant, cannot self-cleave; scale: DMSO 0, 5 µM enzyme 100 | activation, % at 8.5 µM | 330,000 tested, 0.093% active | AID 463210, 2010;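 active = percent activation above the screen-wide mean plus 3 SD, cut at about 25% in these data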
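signal = Epi-absorbance of released pNA at 405 nm, two timepoints | assay system = Uncleavable procaspase-7 mutant enzyme | reagent = Ac-DEVD-pNA substrate, 400 µM as added | times = 1 h enzyme–compound preincubation and 2 h substrate reaction, both 25 °C | benchmarks = low DMSO alone, high DMSO plus 5 µM PC-7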
LANA-H2A inh: blockers of LANA interaction with H2A/H2B – biochemical, FP readout, HTS, primary screen | Protein LANA1 (Human herpesvirus 8 type P (isolate GK18)), Q9QR71 | cell-free LANA-H2A/H2B peptide, fluorescence polarization | inhibition, % (concentration not given with the values) | 320,000 tested, 0.6% active | AID 2629, 2010; in the data active = inhibition mostly above about 10%, no sharp cut-off; inactive = mostly below about 6.7%
CR mimetic SO: reduction of superoxide in aged yeast, primary screen, HTS | superoxide response (% of plate mean), % at 10 µM | 330,000 tested, 0.18% active | AID 2690, 2010 | S. cerevisiae aged cells, superoxide DHE fluorescence; stronger effect = lower value;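 active = superoxide response under a set limit, about three screen SD below normal, cut at about 65% in these data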;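 note: yeast aged for seven days with compound at 30 °C before DHE staining; 100% = average MFI of all compound-treated wells on the plate with controls excluded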
ARFGAP1 inh: inhibitors of rat ARFGAP1 GAP activity, primary screen, biochemical, fluorescence polarization, GDP tracer; Arfgap1-stimulated ARF1 GTP hydrolysis, GDP FP detection; ADP-ribosylation factor GTPase-activating protein 1 (Rattus norvegicus), Q62848; 360,000 tested, 0.26% active; inhibition, % at 16.5 µM;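 active = inhibition above a per-plate limit, mean inhibition of low control wells plus 3 SD, cut at about 25% in these data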;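 note: 0% = DMSO wells with enzyme and 100% = wells lacking Arfgap1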
Target sequence (Q62848 1-136 limits assumed): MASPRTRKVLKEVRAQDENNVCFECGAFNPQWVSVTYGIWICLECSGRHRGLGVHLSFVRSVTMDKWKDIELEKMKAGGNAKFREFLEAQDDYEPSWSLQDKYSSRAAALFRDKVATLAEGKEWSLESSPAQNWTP
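Assay system: purified rat His6-Arfgap1 residues 1-136 (GAP domain); Reagent: human Δ17 ARF1 bound to GTP; Dosing: 16.5 µM single point, 1.26% DMSO; Times: GTP hydrolysis reaction 2 h at 25 °C; Signal: FP, GDP Alexa 633 tracer displaced from anti-GDP antibody, 620/688 nm; Measure: % inhibition from polarization.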
procasp7 triplic: procaspase-7 activators, counter-screen for procaspase-3 activator project, biochemical, absorbance, triplicate, human; shares compounds with procasp3 activ; 210 tested, under 10 active; activation, % at 8.5 µM; recombinant procaspase-7, Ac-DEVD-pNA absorbance; asp23/198/206-to-Ala mutant, cannot self-cleave;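 active = mean activation above a set limit taken from an earlier procaspase-7 screen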;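 note: 0% = DMSO wells and 100% = DMSO plus 5 µM procaspase-7 enzyme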
proCasp3 confirm: activators of human procaspase-3 D3A mutant, confirmation, biochemical, absorbance, PC-3 D3A mutant, triplicate; shares compounds with procasp3 activ; recombinant PC-3 D3A, Ac-DEVD-pNA absorbance 405 nm; 100% is higher-enzyme control; activation, % at 8.5 µM; 210 tested, 10% active;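 active = mean activation above a set limit carried over from the earlier primary screen, cut at about 22% in these data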
Numbers without * were called inactive; nt = not tested or not shown.

SMILES	ASAP1 inh	procasp3 activ	proCasp7 act	LANA-H2A inh	CR mimetic SO	ARFGAP1 inh	procasp7 triplic	proCasp3 confirm
COc1ccc(OC)c(/C=C/C(=O)N2CCN(S(=O)(=O)c3cc(C)ccc3C)CC2)c1	1	1	12	2	87	-5	nt	nt
Cc1c(O)ccc(NS(=O)(=O)c2ccccc2)c1C	-12	-2	4	1	98	5	nt	nt
OCCOc1cccc(CN2CCC(CO)(CCOc3ccccc3)CC2)c1	13	25*	6	2	96	6	2	5
Cc1ccc2cc(C#N)c(NCCNC(=O)C3CC3)nc2c1C	-3	23*	21	1	103	3	-23	-13
O=C(NCC1CCOCC1)C1Cc2c(-c3ccccc3Oc3ccccc3)ccnc2O1 (stereo not drawn)	-2	nt	nt	nt	nt	-6	nt	nt
Cc1ccc(N2CCN(CC(O)COc3ccccc3)CC2)cc1 (stereo not drawn)	-4	28*	6	-5	105	-4	3	2
Cc1ccc(OCC(=O)OCC(=O)NC2CCS(=O)(=O)C2)cc1C (stereo not drawn)	-5	nt	nt	nt	nt	7	nt	nt
O=C(Nc1ccn(CCCNCc2ccccc2)c(=O)n1)OCc1ccccc1	2	nt	nt	nt	nt	15	nt	nt
Cc1ccc(CNC(=O)C2CCC(=O)N(CCc3cccc(F)c3)C2)s1 (stereo not drawn)	-5	nt	nt	nt	nt	-12	nt	nt
O=C(NN=Cc1c(O)ccc2ccccc12)c1ccc2c(c1)OCO2	0	-1	-33	0	78	-14	nt	nt
O=C(N/N=C/c1ccc(-c2ccccc2Cl)o1)c1ccccc1	10	25*	-24	2	81	9	-7	-5
CC1CCN(CCCNC(=O)COc2cc(=O)n(C)c3ccccc23)CC1	-4	38*	4	-3	95	-7	1	5
CCCNC(=O)c1ccc2c(=O)c(O)c(-c3ccc(C)cc3)[nH]c2c1	12	100*	20	-4	89	6	21	29*
N#Cc1c(-c2ccccc2)cc2nc3ccccc3n2c1N	1	31*	14	-5	94	-6	-11	-14
COc1cc2sc3ccc(C#CC4(O)CCCCC4)cc3c(=O)c2cc1OC	4	70*	25	3	103	5	-22	-13
CC(=O)Nc1nc(C)c(C(C)=O)s1	13	25*	-12	-3	106	-7	4	4
CCOC(=O)N(C)C[C@H]1OCc2cnnn2CCCC(=O)N([C@H](C)CO)C[C@@H]1C	3	nt	nt	nt	nt	5	nt	nt
C[C@@H](C(=O)OCn1nnc2ccccc2c1=O)N1C(=O)C2CCCCC2C1=O (stereo partly drawn)	-5	-2	1	-5	91	7	nt	nt
O=C(CN(C(=O)c1csnn1)c1cccc(F)c1)NCc1ccc2c(c1)OCO2	0	-5	8	1	105	-2	nt	nt
COc1ccc(/C(C)=N/N=C2/NC(=O)CC(C(=O)O)S2)cc1F (stereo not drawn)	-2	-1	-4	-1	104	2	nt	nt
COc1ccc(-c2nc3ccc(N4CCCC4)cc3c(=O)[nH]2)cc1OC	6	31*	-5	2	87	14	-20	-10
CCOc1ccc(C(=O)C[n+]2ccc(C(=O)NCc3ccccc3)cc2)cc1	-16	33*	7	-2	92	-16	5	7
COc1cccc(NC(=O)c2cc(-c3ccc(C)o3)nc3ccccc23)c1	8	-1	1	-5	114	5	nt	nt
Cc1cc(NC(=O)CSCC(=O)Nc2nc3ccccc3s2)no1	-1	13	6	-1	78	-3	nt	nt
CCc1ccc(N2CCN(C(=O)N3CCOCC3)CC2)cc1	-3	24*	11	2	102	11	3	5
SMILES	ASAP1 inh	procasp3 activ	proCasp7 act	LANA-H2A inh	CR mimetic SO	ARFGAP1 inh	procasp7 triplic	proCasp3 confirm
Cc1ccc(S(=O)(=O)CC(=O)Nc2cccc(C)n2)cc1	5	23*	5	1	102	-1	2	5
Brc1ccc(-c2nn3c(-c4ccco4)nnc3s2)o1	2	23*	-4	3	94	-3	-17	-12
Cc1nc(SCC(=O)Nc2nc3ccccc3s2)c(C#N)c(C)c1C	-4	29*	-3	5	110	10	-14	-7
COc1ccc(C2CC(c3ccccc3C(F)(F)F)=NN2c2ccc(S(N)(=O)=O)cc2)cc1 (stereo not drawn)	9	35*	24	nt	86	17	-20	-14
Cc1n[nH]c(=O)n1-c1ccc(OCc2ccccc2)cc1	-10	-1	-1	-4	93	-1	nt	nt
O=C1NCCN(Cc2ccc(-c3ccccc3)cc2)C1CC(=O)N1CCN(CCO)CC1 (stereo not drawn)	0	2	-2	-3	113	7	nt	nt
O=C(NC12CC3CC(CC(C3)C1)C2)N(Cc1ccccc1)Cc1ccncc1	4	59*	7	-10	97	3	4	7
COc1ccc(Cc2c(-c3ccccc3)nc3c4ccccc4ccn23)c(C)c1	8	nt	nt	nt	nt	2	nt	nt
COc1ccccc1CNC(=O)CS(=O)Cc1nc(-c2ccccc2C)oc1C (stereo not drawn)	13	73*	-3	-1	86	3	-6	1
Cc1ccc(C)c(C(=O)COc2ncnc3ccccc23)c1	-5	48*	0	0	104	-12	1	6
O=C(Nc1ccc2c(c1)OCCO2)C(=O)NC1CC1	11	1	3	6	95	7	nt	nt
